In brackets after ≈: the same amount, converted by molar mass. Each block holds one compound with its values, some of them ahead of it.
What was measured:
Staphylococcus aureus [1] = assay: Bactericidal activity against Staphylococcus aureus ATCC 29213 after 18 hrs by broth microdilution assay; format: functional
In short: (§1)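 MBC is the lowest concentration giving at least 99.9% reduction of the initial inoculum. Values are in mmol/L.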

Listeria monocytogenes [2] = assay: Bactericidal activity against Listeria monocytogenes CIP 103575 after 18 hrs by broth microdilution assay; format: functional; in short: as §1
Enterococcus faecalis [3] = assay: Bactericidal activity against Enterococcus faecalis ATCC 29212 after 18 hrs by broth microdilution assay; format: functional; in short: as §1
Staphylococcus aureus [4] = assay: Antibacterial activity against Staphylococcus aureus ATCC 29213 after 18 hrs by broth microdilution assay; format: functional; conditions: ATCC 29213, 18 h
In short: (§2)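 Broth MIC testing on Gram-positive strains followed CLSI M100-S17 recommendations. […] Values are in mmol/L. Amoxicillin was the control for Listeria and Enterococcus strains and oxacillin for S. aureus strains.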

Enterococcus faecalis [5] = assay: Antibacterial activity against Enterococcus faecalis ATCC 29212 after 18 hrs by broth microdilution assay; format: functional; conditions: ATCC 29212, 18 h; in short: as §2
[6] = Surfactant property of the compound in water assessed as critical micelle concentration or minimal hydrotropic concentration by platinum rod based tensiometric method
In short: (§3)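 Surface tension of aqueous solutions was measured by a rod method based on the Wilhelmy plate. Water was progressively concentrated with a stock surfactant solution at constant volume. At each concentration, readings continued until stable (SD of the last 5 values 0.2 mN/m). MHC or CMC and the plateau γsat were taken from the tension vs concentration curves.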

Listeria monocytogenes [7] = assay: Antibacterial activity against Listeria monocytogenes CIP 103575 after 18 hrs by broth microdilution assay; format: functional; conditions: CIP 103575, 18 h; in short: as §2
[8] = Surfactant property of the compound in aqueous solution assessed as critical micelle concentration or minimal hydrotropic concentration; in short: as §3
Pseudomonas aeruginosa = assay: Antibacterial activity against Pseudomonas aeruginosa ATCC 27853 after 18 hrs by broth microdilution assay; format: functional; conditions: ATCC 27853, 18 h
Escherichia coli = assay: Antibacterial activity against Escherichia coli ATCC 8739 after 18 hrs by broth microdilution assay; format: functional; conditions: ATCC 8739, 18 h
Enterococcus faecium [9] = assay: Antibacterial activity against Enterococcus faecium isolate 015205731401 after 18 hrs by broth microdilution assay; format: functional; conditions: isolate 015205731401, 18 h; in short: as §2
Enterococcus faecium [10] = assay: Antibacterial activity against […] Enterococcus faecium isolate 0151850763 after 18 hrs by broth microdilution assay; format: functional; conditions: isolate 0151850763, 18 h
In short: (§4)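 Enterococcus faecium strains (reference, clinical isolates, VanA isolate) tested by MIC following CLSI recommendations (M100-S17), with amoxicillin as control. […] Values are expressed in mmol/L.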

Staphylococcus aureus [11] = assay: Antibacterial activity against methicillin-resistant Staphylococcus aureus isolate HT 2004-0012 after 18 hrs by broth microdilution assay; format: functional; conditions: isolate HT 2004-0012, 18 h
In short: (§5)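 Staphylococcus aureus reference strains and methicillin- and daptomycin-resistant isolates tested by MIC according to CLSI guidance (M100-S17), with oxacillin as control. The endpoint is the lowest concentration with no growth in all replicates versus a negative control at 18 h. Values are reported in mmol/L.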

Staphylococcus aureus [12] = assay: Antibacterial activity against daptomycin-resistant Staphylococcus aureus isolate ST 2015-0989 after 18 hrs by broth microdilution assay; format: functional; conditions: isolate ST 2015-0989, 18 h; in short: as §5
Staphylococcus aureus [13] = assay: Antibacterial activity against methicillin-resistant Staphylococcus aureus LAC USA300 after 18 hrs by broth microdilution assay; format: functional; in short: as §5
Staphylococcus aureus [14] = assay: Antibacterial activity against methicillin-resistant Staphylococcus aureus isolate HT 2006-1004 after 18 hrs by broth microdilution assay; format: functional; conditions: isolate HT 2006-1004, 18 h; in short: as §5
Staphylococcus aureus [15] = assay: Antibacterial activity against methicillin-resistant Staphylococcus aureus isolate HT 2002-0417 after 18 hrs by broth microdilution assay; format: functional; conditions: isolate HT 2002-0417, 18 h; in short: as §5
Staphylococcus aureus [16] = assay: Antibacterial activity against daptomycin-resistant Staphylococcus aureus isolate ST 2015-0188 after 18 hrs by broth microdilution assay; format: functional; conditions: isolate ST 2015-0188, 18 h; in short: as §5
Staphylococcus aureus [17] = assay: Antibacterial activity against methicillin-resistant Staphylococcus aureus Mu3 after 18 hrs by broth microdilution assay; format: functional; conditions: Mu3, 18 h; in short: as §5
Enterococcus faecium [18] = assay: Antibacterial activity against Enterococcus faecium isolate 015205261801 after 18 hrs by broth microdilution assay; format: functional; conditions: isolate 015205261801, 18 h; in short: as §4
Staphylococcus aureus [19] = assay: Antibacterial activity against daptomycin-resistant Staphylococcus aureus isolate ST 2014-1288 after 18 hrs by broth microdilution assay; format: functional; conditions: isolate ST 2014-1288, 18 h; in short: as §5
Staphylococcus aureus [20] = assay: Antibacterial activity against methicillin-resistant Staphylococcus aureus isolate LY 1999-0053 after 18 hrs by broth microdilution assay; format: functional; conditions: isolate LY 1999-0053, 18 h; in short: as §5
Listeria monocytogenes [21] = assay: Antibacterial activity against Listeria monocytogenes isolate 015170199001 after 18 hrs by broth microdilution assay; format: functional; conditions: isolate 015170199001, 18 h; in short: as §2
Enterococcus faecium [22] = assay: Antibacterial activity against Enterococcus faecium CIP 103510 after 18 hrs by broth microdilution assay; format: functional; conditions: CIP 103510, 18 h; in short: as §4
Listeria monocytogenes [23] = assay: Antibacterial activity against Listeria monocytogenes isolate 015189074801 after 18 hrs by broth microdilution assay; format: functional; conditions: isolate 015189074801, 18 h; in short: as §2
Enterococcus faecalis [24] = assay: Antibacterial activity against Enterococcus faecalis isolate 015206179901 after 18 hrs by broth microdilution assay; format: functional; conditions: isolate 015206179901, 18 h; in short: as §2
Listeria monocytogenes [25] = assay: Antibacterial activity against Listeria monocytogenes isolate 015181840701 after 18 hrs by broth microdilution assay; format: functional; conditions: isolate 015181840701, 18 h; in short: as §2
Staphylococcus aureus [26] = assay: Antibacterial activity against Staphylococcus aureus ATCC 25923 after 18 hrs by broth microdilution assay; format: functional; conditions: ATCC 25923, 18 h; in short: as §5

MIC (Staphylococcus aureus [4]): 2000 µM (≈ 669 µg/mL)
MIC (Enterococcus faecalis [5]): 500 µM (≈ 167 µg/mL)
MIC (Listeria monocytogenes [7]): 500 µM (≈ 167 µg/mL)
Structure (SMILES): CCCCCCCCCCOC[C@H]1O[C@H](OC)[C@H](O)[C@@H](O)[C@@H]1O
MBC<=99.9 (Staphylococcus aureus [1]): 2000 µM (≈ 669 µg/mL)
MBC<=99.9 (Listeria monocytogenes [2]): 500 µM (≈ 167 µg/mL)
MBC<=99.9 (Enterococcus faecalis [3]): 500 µM (≈ 167 µg/mL)
CMC [6]: 0.277 mmol/L

Structure (SMILES): CCCCCCCCCCCCO[C@@H]1O[C@H](CO)C(O[C@H]2O[C@H](CO)[C@@H](O)[C@H](O)[C@H]2O)[C@H](O)[C@H]1O (single isomer, unassigned)
CMC [8]: 0.2 mmol/L

Structure (SMILES): CCCCCCCCC[C@@H]1OC[C@H]2O[C@H](OC)[C@H](O)[C@@H](O)[C@@H]2O1
CMC [6]: 0.15 mmol/L

MIC (Staphylococcus aureus [4]): 320 µM (≈ 120 µg/mL)
MIC (Listeria monocytogenes [7]): 80 µM (≈ 30.1 µg/mL)
Structure (SMILES): CCCCCCCCCCCC(=O)OC[C@H]1O[C@H](OC)[C@H](O)[C@@H](O)[C@@H]1O
CMC [8]: 0.052 mmol/L

Structure (SMILES): CCCCCCCCCCCCOC[C@H]1OC(O)[C@H](O)[C@@H](O)[C@@H]1O (stereo partly specified)
CMC [8]: 0.5 mmol/L

MIC (Pseudomonas aeruginosa): > 4000 µM
MIC (Staphylococcus aureus [4]): 2000 µM (≈ 613 µg/mL)
MIC (Enterococcus faecalis [5]): > 4000 µM
MIC (Listeria monocytogenes [7]): 2000 µM (≈ 613 µg/mL)
MIC (Escherichia coli): > 4000 µM
Structure (SMILES): CCCCCCCCOC[C@H]1O[C@H](OC)[C@H](O)[C@@H](O)[C@@H]1O
CMC [6]: 0.434 mmol/L

Structure (SMILES): CCCCCCCCCCC[C@@H]1OC[C@H]2O[C@@H](OC)[C@H](O)[C@@H](O)[C@@H]2O1
MIC (Enterococcus faecium [9]): 40 µM (≈ 14.4 µg/mL)
MIC (Enterococcus faecium [10]): 90 µM (≈ 32.4 µg/mL)
MIC (Staphylococcus aureus [11]): 180 µM (≈ 64.9 µg/mL)
MIC (Staphylococcus aureus [12]): 180 µM (≈ 64.9 µg/mL)
MIC (Staphylococcus aureus [13]): 180 µM (≈ 64.9 µg/mL)
MIC (Staphylococcus aureus [4]): 180 µM (≈ 64.9 µg/mL)
MIC (Staphylococcus aureus [14]): 180 µM (≈ 64.9 µg/mL)
MIC (Enterococcus faecalis [5]): 180 µM (≈ 64.9 µg/mL)
MIC (Staphylococcus aureus [15]): 370 µM (≈ 133 µg/mL)
MIC (Staphylococcus aureus [16]): 180 µM (≈ 64.9 µg/mL)
MIC (Staphylococcus aureus [17]): 180 µM (≈ 64.9 µg/mL)
MIC (Enterococcus faecium [18]): 20 µM (≈ 7.21 µg/mL)
MIC (Listeria monocytogenes [7]): 40 µM (≈ 14.4 µg/mL)
MIC (Staphylococcus aureus [19]): 180 µM (≈ 64.9 µg/mL)
MIC (Staphylococcus aureus [20]): 180 µM (≈ 64.9 µg/mL)
MIC (Listeria monocytogenes [21]): 40 µM (≈ 14.4 µg/mL)
MIC (Enterococcus faecium [22]): 90 µM (≈ 32.4 µg/mL)
MIC (Listeria monocytogenes [23]): 40 µM (≈ 14.4 µg/mL)
MIC (Enterococcus faecalis [24]): 90 µM (≈ 32.4 µg/mL)
MIC (Listeria monocytogenes [25]): 180 µM (≈ 64.9 µg/mL)
MIC (Staphylococcus aureus [26]): 180 µM (≈ 64.9 µg/mL)

Structure (SMILES): CCCCCCCCCCCCOC[C@H]1O[C@H](OC)[C@H](O)[C@@H](O)[C@@H]1O
MIC (Staphylococcus aureus [4]): 40 µM (≈ 14.5 µg/mL)
CMC [6]: 0.03 mmol/L
MIC (Listeria monocytogenes [7]): 40 µM (≈ 14.5 µg/mL)

Structure (SMILES): CCCCCCCCCCCCO[C@H]1[C@H](O)[C@@H](O)[C@@H](OC)O[C@@H]1CO
CMC [6]: 0.046 mmol/L

Structure (SMILES): CCCCCCCCCCCC(=O)OC[C@H]1O[C@H](O[C@H]2[C@H](O)[C@@H](O)C(O)O[C@@H]2CO)[C@H](O)[C@@H](O)[C@@H]1O (stereo partly specified)
CMC [8]: 0.24 mmol/L

Structure (SMILES): CCCCCCCCCCCCOC[C@H]1O[C@H](OC)[C@@H](O)[C@@H](O)[C@@H]1O
MIC (Enterococcus faecium [9]): 40 µM (≈ 14.5 µg/mL)
MIC (Enterococcus faecium [10]): 40 µM (≈ 14.5 µg/mL)
MIC (Staphylococcus aureus [11]): 90 µM (≈ 32.6 µg/mL)
MIC (Staphylococcus aureus [12]): 180 µM (≈ 65.3 µg/mL)
MIC (Staphylococcus aureus [13]): 90 µM (≈ 32.6 µg/mL)
MIC (Staphylococcus aureus [4]): 90 µM (≈ 32.6 µg/mL)
MIC (Staphylococcus aureus [14]): 180 µM (≈ 65.3 µg/mL)
MIC (Enterococcus faecalis [5]): 40 µM (≈ 14.5 µg/mL)
MIC (Staphylococcus aureus [15]): 90 µM (≈ 32.6 µg/mL)
MIC (Staphylococcus aureus [16]): 180 µM (≈ 65.3 µg/mL)
MIC (Staphylococcus aureus [17]): 180 µM (≈ 65.3 µg/mL)
MIC (Enterococcus faecium [18]): 40 µM (≈ 14.5 µg/mL)
MIC (Listeria monocytogenes [7]): 90 µM (≈ 32.6 µg/mL)
MIC (Staphylococcus aureus [19]): 90 µM (≈ 32.6 µg/mL)
MIC (Staphylococcus aureus [20]): 90 µM (≈ 32.6 µg/mL)
MIC (Listeria monocytogenes [21]): 40 µM (≈ 14.5 µg/mL)
MIC (Enterococcus faecium [22]): 90 µM (≈ 32.6 µg/mL)
MIC (Listeria monocytogenes [23]): 20 µM (≈ 7.25 µg/mL)
MIC (Enterococcus faecalis [24]): 90 µM (≈ 32.6 µg/mL)
MIC (Listeria monocytogenes [25]): 40 µM (≈ 14.5 µg/mL)
MIC (Staphylococcus aureus [26]): 90 µM (≈ 32.6 µg/mL)

Structure (SMILES): CC1(C)S[C@@H]2[C@H](NC(=O)[C@H](N)c3ccc(O)cc3)C(=O)N2[C@H]1C(=O)O [AMOXICILLIN]
MIC (Enterococcus faecium [9]): 250 µM (≈ 91.4 µg/mL)
MIC (Enterococcus faecium [10]): 500 µM (≈ 183 µg/mL)
MIC (Enterococcus faecalis [5]): 2 µM (≈ 0.731 µg/mL)
MIC (Enterococcus faecium [18]): 250 µM (≈ 91.4 µg/mL)
MIC (Listeria monocytogenes [7]): 2 µM (≈ 0.731 µg/mL)
MIC (Listeria monocytogenes [21]): 4 µM (≈ 1.46 µg/mL)
MIC (Enterococcus faecium [22]): 60 µM (≈ 21.9 µg/mL)
MIC (Listeria monocytogenes [23]): 2 µM (≈ 0.731 µg/mL)
MIC (Enterococcus faecalis [24]): 2 µM (≈ 0.731 µg/mL)
MIC (Listeria monocytogenes [25]): 2 µM (≈ 0.731 µg/mL)

— ChEMBL document CHEMBL4004832, “Synthesis, surfactant properties and antimicrobial activities of methyl glycopyranoside ethers” (2017)
